Results on one compound are retold here after ChEMBL document CHEMBL4270612, “Discovery of dual GyrB/ParE inhibitors active against Gram-negative bacteria” (Eur J Med Chem, 2018).

In brackets after ≈: the same amount, converted by molar mass.

Sequence of DNA topoisomerase 4 subunit B (P20083 whole entry): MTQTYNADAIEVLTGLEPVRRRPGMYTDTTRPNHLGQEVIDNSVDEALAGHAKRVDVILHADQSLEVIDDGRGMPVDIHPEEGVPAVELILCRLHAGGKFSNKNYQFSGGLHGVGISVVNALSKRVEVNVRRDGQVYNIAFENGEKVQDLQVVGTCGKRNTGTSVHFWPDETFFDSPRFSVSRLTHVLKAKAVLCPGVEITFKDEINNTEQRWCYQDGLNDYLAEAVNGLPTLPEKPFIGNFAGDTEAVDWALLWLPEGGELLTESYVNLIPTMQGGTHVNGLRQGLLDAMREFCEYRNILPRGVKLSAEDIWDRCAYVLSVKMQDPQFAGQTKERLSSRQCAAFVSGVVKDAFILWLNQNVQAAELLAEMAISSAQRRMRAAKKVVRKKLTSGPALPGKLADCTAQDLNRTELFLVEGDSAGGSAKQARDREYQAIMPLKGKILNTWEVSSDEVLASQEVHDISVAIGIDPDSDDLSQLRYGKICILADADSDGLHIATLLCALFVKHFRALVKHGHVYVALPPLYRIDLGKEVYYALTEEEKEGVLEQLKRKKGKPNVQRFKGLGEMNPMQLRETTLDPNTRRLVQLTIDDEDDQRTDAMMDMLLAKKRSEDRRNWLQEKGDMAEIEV

The first data set has as its system Staphylococcus aureus. As to the kind of experiment: Antibacterial activity against Staphylococcus aureus ATCC 29213 after 24 hrs in presence of 2% human albumin by broth microdilution method. The data set is classed as functional. The settings on record: ATCC 29213, 24 h. On the technique in general: Broth dilution looks for growth in wells or tubes with falling amounts of substance.
On to `CCNC(=O)Nc1cc(-c2nc(C3CC3)cs2)c(-c2cc(-c3n[nH]c(=O)o3)cnc2N2C3CCC2CN(C)C3)cn1`, for which the MIC was less than 0.06 µg/mL.

The next data set deals with Pseudomonas aeruginosa. As to the kind of experiment: Antibacterial activity against Pseudomonas aeruginosa ARC4068 after 24 hrs by broth microdilution method. It is filed as functional. Particulars: ARC4068, 24 h. Put shortly:
(§1)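 Broth microdilution per CLSI. Bacterial suspension adjusted to 1×10^6 CFU/mL in cation-adjusted Mueller–Hinton broth and mixed 1:1 with 2-fold serial compound dilutions. Plates incubated at 35 °C with shaking at 140 rpm for 24 h.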
Consider `CCNC(=O)Nc1cc(-c2nc(C3CC3)cs2)c(-c2cc(-c3n[nH]c(=O)o3)cnc2N2C3CCC2CN(C)C3)cn1`, for which the MIC is 4 µg/mL (≈ 6.97 µM).

For a further data set, the system named is Pseudomonas aeruginosa. As to the kind of experiment: Antibacterial activity against Pseudomonas aeruginosa ARC3506 after 24 hrs by broth microdilution method. Particulars: ARC3506, 24 h. It is filed as functional. Put shortly:
(§2)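 Broth microdilution per CLSI. Bacterial suspension adjusted to 1×10^6 CFU/mL in cation-adjusted Mueller–Hinton broth and mixed 1:1 with 2-fold serial compound dilutions. Final DMSO 2.5% v/v. Plates incubated at 35 °C with shaking at 140 rpm for 24 h.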
`CCNC(=O)Nc1cc(-c2nc(C3CC3)cs2)c(-c2cc(-c3n[nH]c(=O)o3)cnc2N2C3CCC2CN(C)C3)cn1` came in with an MIC of 2 µg/mL (≈ 3.49 µM).

The next data set concerns Staphylococcus aureus. As to the kind of experiment: Antibacterial activity against methicillin-resistant Staphylococcus aureus FQ-R after 24 hrs by broth microdilution method. The data set is classed as functional.
Conditions: not given
The method, boiled down: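 Broth microdilution per CLSI. Bacterial suspensions adjusted to 1×10^6 CFU/mL in cation-adjusted Mueller–Hinton broth, mixed 1:1 with 2-fold serial compound dilutions (final DMSO 2.5% v/v). Incubation 35 °C, 140 rpm, 24 h.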
Regarding `CCNC(=O)Nc1cc(-c2nc(C3CC3)cs2)c(-c2cc(-c3n[nH]c(=O)o3)cnc2N2C3CCC2CN(C)C3)cn1`, the MIC was less than 0.06 µg/mL.

Another data set relates to Pseudomonas aeruginosa. As to the kind of experiment: Antibacterial activity against Pseudomonas aeruginosa ARC3612 after 24 hrs by broth microdilution method. The data set is classed as functional. Particulars: ARC3612, 24 h. The method, boiled down: as §2
On to `CCNC(=O)Nc1cc(-c2nc(C3CC3)cs2)c(-c2cc(-c3n[nH]c(=O)o3)cnc2N2C3CCC2CN(C)C3)cn1`, for which the MIC was 4 µg/mL (≈ 6.97 µM).

A further data set concerns Acinetobacter baumannii. As to the kind of experiment: Antibacterial activity against Acinetobacter baumannii ARC3882 after 24 hrs by broth microdilution method. It is filed as functional. The settings on record: ARC3882, 24 h. The method, boiled down: as §2
With `CCNC(=O)Nc1cc(-c2nc(C3CC3)cs2)c(-c2cc(-c3n[nH]c(=O)o3)cnc2N2C3CCC2CN(C)C3)cn1`, the MIC stood at 1 µg/mL (≈ 1.74 µM).

The test system of another data set is Pseudomonas aeruginosa. As to the kind of experiment: Antibacterial activity against Pseudomonas aeruginosa ARC4060 after 24 hrs by broth microdilution method. Particulars: ARC4060, 24 h. The data set is classed as functional. Put shortly: as §2
For `CCNC(=O)Nc1cc(-c2nc(C3CC3)cs2)c(-c2cc(-c3n[nH]c(=O)o3)cnc2N2C3CCC2CN(C)C3)cn1`, the MIC turned out to be 4 µg/mL (≈ 6.97 µM).

In another data set the test system is Pseudomonas aeruginosa. As to the kind of experiment: Antibacterial activity against Pseudomonas aeruginosa ARC3916 after 24 hrs by broth microdilution method. The data set is classed as functional. The settings on record: ARC3916, 24 h. Put shortly: as §2
Compound `CCNC(=O)Nc1cc(-c2nc(C3CC3)cs2)c(-c2cc(-c3n[nH]c(=O)o3)cnc2N2C3CCC2CN(C)C3)cn1` had an MIC of 2 µg/mL (≈ 3.49 µM).

The next data set has as its system Acinetobacter baumannii. As to the kind of experiment: Antibacterial activity against Acinetobacter baumannii ARC2781 after 24 hrs by broth microdilution method. It is filed as functional. The settings on record: ARC2781, 24 h. Put shortly:
as §1
Consider `CCNC(=O)Nc1cc(-c2nc(C3CC3)cs2)c(-c2cc(-c3n[nH]c(=O)o3)cnc2N2C3CCC2CN(C)C3)cn1`, for which the MIC came to 0.25 µg/mL (≈ 0.436 µM).

For another data set, the system named is Pseudomonas aeruginosa. As to the kind of experiment: Antibacterial activity against Pseudomonas aeruginosa ARC3925 after 24 hrs by broth microdilution method. Particulars: ARC3925, 24 h. The data set is classed as functional. Put shortly: as §1
`CCNC(=O)Nc1cc(-c2nc(C3CC3)cs2)c(-c2cc(-c3n[nH]c(=O)o3)cnc2N2C3CCC2CN(C)C3)cn1`: the MIC came out at 4 µg/mL (≈ 6.97 µM).

The next data set has as its system Acinetobacter baumannii. As to the kind of experiment: Antibacterial activity against Acinetobacter baumannii ARC3484 after 24 hrs by broth microdilution method. It is filed as functional. The settings on record: ARC3484, 24 h. The method, boiled down:
as §1
For the compound `CCNC(=O)Nc1cc(-c2nc(C3CC3)cs2)c(-c2cc(-c3n[nH]c(=O)o3)cnc2N2C3CCC2CN(C)C3)cn1`, the MIC was determined as 2 µg/mL (≈ 3.49 µM).

The subject of another data set is Pseudomonas aeruginosa. As to the kind of experiment: Antibacterial activity against Pseudomonas aeruginosa ARC3504 after 24 hrs by broth microdilution method. The data set is classed as functional. The settings on record: ARC3504, 24 h. Put shortly:
as §2
As for `CCNC(=O)Nc1cc(-c2nc(C3CC3)cs2)c(-c2cc(-c3n[nH]c(=O)o3)cnc2N2C3CCC2CN(C)C3)cn1`, the MIC turned out to be 4 µg/mL (≈ 6.97 µM).

System in a further data set: not listed separately
As to the kind of experiment: Protein binding in human plasma. The data set is classed as ADME, cell-free. The settings on record: read-out: PPB (converted).
As to `CCNC(=O)Nc1cc(-c2nc(C3CC3)cs2)c(-c2cc(-c3n[nH]c(=O)o3)cnc2N2C3CCC2CN(C)C3)cn1`, the fraction unbound was 0.149.

In the next data set the test system is Haemophilus influenzae. As to the kind of experiment: Antibacterial activity against Haemophilus influenzae ATCC 49247 after 24 hrs by broth microdilution method. The data set is classed as functional. The settings on record: ATCC 49247, 24 h. The method, boiled down:
as §2
`CCNC(=O)Nc1cc(-c2nc(C3CC3)cs2)c(-c2cc(-c3n[nH]c(=O)o3)cnc2N2C3CCC2CN(C)C3)cn1` had an MIC of less than 0.06 µg/mL.

A further data set relates to Pseudomonas aeruginosa. As to the kind of experiment: Antibacterial activity against Pseudomonas aeruginosa ARC3607 after 24 hrs by broth microdilution method. It is filed as functional. The settings on record: ARC3607, 24 h. Put shortly:
as §2
As for `CCNC(=O)Nc1cc(-c2nc(C3CC3)cs2)c(-c2cc(-c3n[nH]c(=O)o3)cnc2N2C3CCC2CN(C)C3)cn1`, the MIC was determined as 4 µg/mL (≈ 6.97 µM).

The next data set relates to Streptococcus pneumoniae. As to the kind of experiment: Antibacterial activity against Streptococcus pneumoniae ATCC 49619 after 24 hrs by broth microdilution method. The settings on record: ATCC 49619, 24 h. It is filed as functional. The method, boiled down:
as §2
Compound `CCNC(=O)Nc1cc(-c2nc(C3CC3)cs2)c(-c2cc(-c3n[nH]c(=O)o3)cnc2N2C3CCC2CN(C)C3)cn1` yielded an MIC of less than 0.06 µg/mL.

A further data set has as its system Acinetobacter baumannii. As to the kind of experiment: Antibacterial activity against Acinetobacter baumannii ARC3659 after 24 hrs by broth microdilution method. The data set is classed as functional. The settings on record: ARC3659, 24 h. Put shortly:
as §2
The compound `CCNC(=O)Nc1cc(-c2nc(C3CC3)cs2)c(-c2cc(-c3n[nH]c(=O)o3)cnc2N2C3CCC2CN(C)C3)cn1` gave an MIC of 1 µg/mL (≈ 1.74 µM).

The next data set has as its system Acinetobacter baumannii. As to the kind of experiment: Antibacterial activity against Acinetobacter baumannii ARC3495 after 24 hrs by broth microdilution method. The data set is classed as functional. The settings on record: ARC3495, 24 h. Put shortly: as §2
On to `CCNC(=O)Nc1cc(-c2nc(C3CC3)cs2)c(-c2cc(-c3n[nH]c(=O)o3)cnc2N2C3CCC2CN(C)C3)cn1`, for which the MIC was found to be 0.5 µg/mL (≈ 0.872 µM).

A further data set deals with Streptococcus pyogenes. As to the kind of experiment: Antibacterial activity against Streptococcus pyogenes ARC838 after 24 hrs by broth microdilution method. The data set is classed as functional. The settings on record: ARC838, 24 h. The method, boiled down:
as §1
The compound `CCNC(=O)Nc1cc(-c2nc(C3CC3)cs2)c(-c2cc(-c3n[nH]c(=O)o3)cnc2N2C3CCC2CN(C)C3)cn1` displayed an MIC of less than 0.06 µg/mL.

Another data set concerns Pseudomonas aeruginosa. As to the kind of experiment: Antibacterial activity against Pseudomonas aeruginosa ARC003 after 24 hrs by broth microdilution method. The data set is classed as functional. The settings on record: ARC003, 24 h. The method, boiled down: as §2
In the case of `CCNC(=O)Nc1cc(-c2nc(C3CC3)cs2)c(-c2cc(-c3n[nH]c(=O)o3)cnc2N2C3CCC2CN(C)C3)cn1`, the MIC was determined as 1 µg/mL (≈ 1.74 µM).

The subject of the next data set is Pseudomonas aeruginosa. As to the kind of experiment: Antibacterial activity against Pseudomonas aeruginosa ARC3502 after 24 hrs by broth microdilution method. It is filed as functional. The settings on record: ARC3502, 24 h. The method, boiled down:
as §1
`CCNC(=O)Nc1cc(-c2nc(C3CC3)cs2)c(-c2cc(-c3n[nH]c(=O)o3)cnc2N2C3CCC2CN(C)C3)cn1` registered an MIC of 4 µg/mL (≈ 6.97 µM).

Another data set addresses DNA topoisomerase 4 subunit B (Escherichia coli K-12, UniProt P20083). As to the kind of experiment: Inhibition of Escherichia coli ParE.
Conditions: not given
The IC50 is the concentration at which inhibition is half-maximal. Compound `CCNC(=O)Nc1cc(-c2nc(C3CC3)cs2)c(-c2cc(-c3n[nH]c(=O)o3)cnc2N2C3CCC2CN(C)C3)cn1` yielded an IC50 of 3 nM.
